Data set [1] addresses Xanthine dehydrogenase/oxidase (Homo sapiens, UniProt P47989). The data set is described as follows: Inhibition of xanthine oxidase activity assessed as uric acid formation pretreated for 15 mins before substrate addition measured after 5 mins. The settings on record: for inhibition (INH): 5 min.
Data set [2] can be described thus: Cell cycle arrest in human NTUB1 cells assessed as accumulation in subG1 phase at 60 uM after 24 hrs using propidium iodide by FACS analysis. It is filed as functional, cell-based. The gist of the method: (§1)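 NTUB1 bladder carcinoma cells (3 × 10⁵ or 8 × 10⁵ per 10 cm dish) were exposed to 40 or 60 µM for 24 h. Cells were trypsinized, fixed in ice-cold methanol at −20 °C overnight, and stained with 50 µg/mL propidium iodide for 30 min at room temperature. DNA content was measured by flow cytometry, with the sub-G1 fraction taken as apoptosis. Three independent experiments.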
For orientation: In flow cytometry, cells or beads pass a laser one at a time.

Data set [3] in a line: Antioxidant activity against oxide-induced pBR322 DNA damage at 300 uM by agarose gel electrophoresis. It is filed as functional. The gist of the method:
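Supercoiled pBR322 plasmid DNA (500 ng) in phosphate buffer pH 7.4, exposed for 20 min to superoxide generated by xanthine/xanthine oxidase, with or without test agent at 300 µM. SOD and quercetin were positive controls. Strand breaks were resolved by gel electrophoresis.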

A short description of data set [4]: Induction of apoptosis in human NTUB1 cells assessed as increase in ROS level at 20 to 40 uM after 24 hrs by flow cytometry relative to control. It is filed as functional. The method in brief:
(§2)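 NTUB1 cells in 6-well plates were treated for 24 h at 20 or 40 µM. Controls were 1 mM NAC and 10 µM cisplatin. 10 µM DCFH-DA was added 30 min before harvest; cells were then trypsinized and washed in PBS. DCF green fluorescence was read by flow cytometry through a 525 nm band-pass filter and expressed relative to control. Mean ± S.D., n = 3.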

The nature of data set [5]: Cytotoxicity against human NTUB1 cells after 72 hrs by MTT assay. It is filed as functional, cell-based. The conditions noted are these: NTUB1, 72 h. The method in brief: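 NTUB1 cells in RPMI 1640 with 10% FBS were seeded at 1 × 10³ cells/well and left overnight at 37 °C. They were then exposed to graded concentrations for 72 h. MTT was added; plates were spun, the medium removed and DMSO added, and absorbance read at 540 nm. Viability is the ratio to untreated control, and IC50 was taken from the curve. Mean ± S.D., n = 3.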
(In general: Tetrazolium assays rely on reduction of a dye to a coloured formazan, in cell work by metabolically active cells.)

Data set [6] can be described thus: Cytotoxicity against human SV-HUC1 cells at 0.3 to 50 uM after 72 hrs by MTT assay. The data set is classed as cell-based. The settings on record: sv-huc1, 72 h. The method in brief: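 SV-HUC1 cells (SV40-immortalized human uroepithelium), grown in F12 with 10% FBS, were seeded at 1 × 10³ cells/well and left overnight. Graded concentrations were applied for 72 h at 37 °C. Read-out was MTT formazan dissolved in DMSO, absorbance at 540 nm. Viability is expressed relative to untreated control. Mean ± S.D., n = 3.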

Data set [7] is described as follows: Antioxidant activity assessed as ABTS radical scavenging activity. The data set is classed as functional. The method in brief:
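ABTS (7 mM in deionized water) was mixed with 2.45 mM potassium persulfate to form the radical cation. 180 µL of this solution was combined with 40 µL of sample, and absorbance was read at 630 nm. Vitamin E served as positive control. Mean ± s.e.m., n = 3.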

The test system of data set [8] is NTUB1. Put plainly: Induction of apoptosis in human NTUB1 cells assessed as increase in ROS level at 40 uM after 24 hrs by flow cytometry. The data set is classed as functional, cell-based. The gist of the method:
as §2

Data set [9] has as its system NTUB1. Put plainly: Induction of apoptosis in human NTUB1 cells assessed as increase in ROS level at 20 uM after 24 hrs by flow cytometry. The data set is classed as functional, cell-based. The gist of the method:
as §2

A short description of data set [10]: Cell cycle arrest in human NTUB1 cells assessed as accumulation in subG1 phase at 40 uM after 24 hrs using propidium iodide by FACS analysis. It is filed as functional, cell-based. The gist of the method:
as §1

Activity calls are given as the source filed them. The calls are words filed in the database; no cut-off is given here.

In general, IC50 refers to the point on the concentration scale where inhibition reaches its midpoint.

Xanthine dehydrogenase/oxidase, sequence (P47989 whole entry): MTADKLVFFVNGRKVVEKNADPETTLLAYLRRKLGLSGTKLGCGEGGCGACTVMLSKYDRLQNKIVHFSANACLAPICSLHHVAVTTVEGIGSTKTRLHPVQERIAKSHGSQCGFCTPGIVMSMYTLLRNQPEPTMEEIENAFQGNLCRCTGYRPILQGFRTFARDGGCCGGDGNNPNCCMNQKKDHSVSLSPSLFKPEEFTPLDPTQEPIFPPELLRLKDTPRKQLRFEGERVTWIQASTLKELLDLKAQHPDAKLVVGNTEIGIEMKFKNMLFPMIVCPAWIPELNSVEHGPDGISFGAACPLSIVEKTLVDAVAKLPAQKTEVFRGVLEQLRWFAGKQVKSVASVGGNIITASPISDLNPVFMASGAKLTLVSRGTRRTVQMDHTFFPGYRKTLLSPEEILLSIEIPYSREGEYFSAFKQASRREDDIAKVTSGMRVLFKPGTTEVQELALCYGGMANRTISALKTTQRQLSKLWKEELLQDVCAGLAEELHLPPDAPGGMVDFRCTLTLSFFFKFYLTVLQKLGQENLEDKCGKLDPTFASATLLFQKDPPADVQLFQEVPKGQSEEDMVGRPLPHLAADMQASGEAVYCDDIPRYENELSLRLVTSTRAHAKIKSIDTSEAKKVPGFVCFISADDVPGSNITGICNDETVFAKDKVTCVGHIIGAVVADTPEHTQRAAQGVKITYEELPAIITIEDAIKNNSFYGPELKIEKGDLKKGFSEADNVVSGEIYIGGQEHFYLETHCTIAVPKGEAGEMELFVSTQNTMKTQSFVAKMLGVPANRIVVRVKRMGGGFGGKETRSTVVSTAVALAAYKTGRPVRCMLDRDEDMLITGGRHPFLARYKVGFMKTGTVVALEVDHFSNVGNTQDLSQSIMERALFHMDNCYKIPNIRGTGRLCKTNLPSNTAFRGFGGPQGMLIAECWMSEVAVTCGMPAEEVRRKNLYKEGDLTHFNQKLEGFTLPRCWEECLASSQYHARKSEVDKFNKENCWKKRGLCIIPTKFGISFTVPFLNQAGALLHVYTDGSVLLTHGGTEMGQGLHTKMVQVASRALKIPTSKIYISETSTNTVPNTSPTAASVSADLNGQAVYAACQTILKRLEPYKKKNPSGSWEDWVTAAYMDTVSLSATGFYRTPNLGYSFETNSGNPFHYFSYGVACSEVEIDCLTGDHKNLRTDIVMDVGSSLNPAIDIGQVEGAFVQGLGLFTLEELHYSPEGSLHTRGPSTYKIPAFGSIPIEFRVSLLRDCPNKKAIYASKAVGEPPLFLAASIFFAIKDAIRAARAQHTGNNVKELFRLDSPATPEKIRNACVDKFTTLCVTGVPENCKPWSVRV

Take `Oc1ncnc2[nH]ncc12` [ALLOPURINOL]: in data set [1], the “inhibition (INH)” value was “Dose-dependent effect”.
Regarding `O=c1c2ccc(O)cc2oc2cc(OCCCN3CCCCC3)ccc12`, the values for the IC50 in data set [1], in data set [5] and in [7] (read-out: IC50) were 82.3 µM, 35.1 µM and 69.3 µM, respectively. For the same compound, the “inhibition (INH)” value in [1] is given as “Dose-dependent effect”. The outcome in data set [2], in data set [3] and in [8] was Active. Moreover, the Activity is listed as 250% in data set [4] and “Non-toxic” in [6].
Turning to `O=c1c2ccc(O)cc2oc2cc(OCCCNC3CC3)ccc12`, in data set [1], the IC50 stood at 63 µM and the “inhibition (INH)” value is “Dose-dependent effect”. The result in data set [3] was Active. For the same compound, the IC50 in data set [7] (read-out: IC50) came out at 108 µM.
Take `CN1CCN(CCCOc2ccc3c(=O)c4ccc(O)cc4oc3c2)CC1`: in data set [1], the 50% inhibitory concentration (IC50) is 44.3 µM and the “inhibition (INH)” value was “Dose-dependent effect”. Also, the IC50 in data set [7] (read-out: IC50) stood at 76.5 µM.
As for `O=c1c2ccc(O)cc2oc2cc(OCCCNC3CCCCC3)ccc12`, in [1], the IC50 is 72.9 µM and the “inhibition (INH)” value is recorded as “Dose-dependent effect”. Besides, the result in data set [3] was Active. The IC50 in [7] (read-out: IC50) was determined as 106 µM.
As to VITAMIN E, the half-maximal inhibitory concentration (IC50) in data set [7] (read-out: IC50) turned out to be 77.2 µM.
For the compound `CCN(CC)CCCOc1ccc2c(=O)c3ccc(O)cc3oc2c1`, in [1], the IC50 was 53.5 µM and the “inhibition (INH)” value was “Dose-dependent effect”. The IC50 in data set [7] (read-out: IC50) was determined as 80.5 µM.
Take `CN1CCN(CCCOc2ccc3c(=O)c4ccccc4oc3c2)CC1`: the IC50 was found to be 47.3 µM in [1] and 152 µM in data set [7] (read-out: IC50). The “inhibition (INH)” value in data set [1] is listed as “Dose-dependent effect”. Also, the outcome in data set [3] was Active.
As to `O=c1c2ccccc2oc2cc(OCCCN3CCCCC3)ccc12`, the IC50 in data set [1] stood at 37.8 µM; in data set [5], 31.2 µM; in [7] (read-out: IC50) it was 90 µM. For the same compound, in data set [1], the “inhibition (INH)” value is given as “Dose-dependent effect”. Besides, the outcome in data set [3], in data set [9] and in data set [10] was Active. Moreover, in data set [4], the Activity was determined as 250%.
`O=c1c2ccc(O)cc2oc2cc(OCCCN3CCCC3)ccc12`: in data set [1], the IC50 turned out to be 68.8 µM and the “inhibition (INH)” value is given as “Dose-dependent effect”. In addition, the result in [3] was Active. Besides, the IC50 in data set [7] (read-out: IC50) is 88.8 µM.
The corresponding values for `O=c1c2ccccc2oc2cc(OCCCN3CCNCC3)ccc12` are 109 µM, “Dose-dependent effect”, “Active” and 75.1 µM.
For `O=c1c2ccc(O)cc2oc2cc(OCCCN3CCNCC3)ccc12`, in data set [1], the IC50 was determined as 91.9 µM and the “inhibition (INH)” value is reported as “Dose-dependent effect”. Further, the IC50 in data set [7] (read-out: IC50) amounted to 65 µM.
Consider `CCN(CC)CCCOc1ccc2c(=O)c3ccccc3oc2c1`, for which, in data set [1], the IC50 is 56.5 µM and the “inhibition (INH)” value is “Dose-dependent effect”. In addition, the result in [3] was Active. Besides, in data set [7] (read-out: IC50), the IC50 was 84.9 µM.
For the compound `O=c1c2ccccc2oc2cc(OCCCN3CCCC3)ccc12`, in [1], the IC50 came out at 65.5 µM and the “inhibition (INH)” value is recorded as “Dose-dependent effect”. Also, in data set [3], the outcome was Active. Besides, in data set [7], the IC50 result is recorded as “Not Active”.
